# Columns and labels:
# [1] = tested on: Hepatitis B virus; experiment: Antiviral activity against lamivudine/entecavir resistant HBV harboring reverse transcriptase L180M/M204V/T184L mutant infected in human […] after 72 hrs by RT-PCR method; format: functional, organism-based
# Method in brief: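 HepG2 cells (2×10^5 per well) were plated, incubated overnight, then transiently transfected for 24 h with a plasmid carrying the full HBV genome with rtL180M + rtM204V + rtT184L. Medium was discarded, cells washed with PBS, then treated across a dose range in fresh medium for 72 h. Intracellular HBV DNA replicative intermediate was quantified by real-time PCR. IC50 is 50% inhibition of DNA replication.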
# [2] = tested on: Hepatitis B virus; experiment: Antiviral activity against HBV infected in human […] cells assessed as inhibition of viral DNA replication at 100 uM after 72 hrs by RT-PCR method relative to control; format: functional
# Method in brief: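 HepG2 cells (2×10^5/well) transfected overnight-plated, 24 h with plasmid carrying wild-type or rtL180M+rtM204V+rtT184L resistant HBV; after PBS wash, fresh medium with lamivudine 100 μM, entecavir 10 μM, or test compounds 1 μM (one at 10 μM) for 72 h; replicative intermediate HBV DNA measured by real-time PCR.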
# [3] = tested on: Hepatitis B virus; experiment: Antiviral activity against lamivudine/entecavir resistant HBV harboring reverse transcriptase L180M/M204V/T184L mutant infected in human HepG2 cells assessed as inhibition of viral DNA replication at 100 uM after 72 hrs by RT-PCR method relative to control; details: HepG2, 72 h
# [4] = tested on: Hepatitis B virus; experiment: Antiviral activity against HBV infected in human HepG2(2.2.15) cells assessed as inhibition of intracellular viral pregenomic RNA expression at 1 uM after 6 days by TRIzol reagent based RT-PCR method relative to control; format: functional; details: HepG2 2.2.15, 144 h
# Method in brief: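 HepG2 2.2.15 cells at 6×10^5 per well treated 6 days at 1 μM; total cellular RNA extracted and intracellular HBV pgRNA quantified by real-time PCR.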
# [5] = Selectivity index, ratio of CC50 for human HepG2(2.2.15) cells to IC50 for antiviral activity against lamivudine/entecavir resistant HBV harboring reverse transcriptase L180M/M204V/T184L mutant infected in human HepG2(2.2.15) cells; format: toxicity, cell-based; details: read-out: Ratio CC50/IC50
# Method in brief: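 SI = CC50/IC50. CC50 comes from HepG2 2.2.15 cells grown to confluence and treated for 72 h, with MTT absorbance at 490 nm relative to untreated cells, in triplicate. IC50 comes from mutant-plasmid-transfected HepG2 cells treated for 72 h, with HBV DNA measured by real-time PCR.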
# [6] = tested on: Hepatitis B virus; experiment: Antiviral activity against HBV infected in human HepG2(2.2.15) cells assessed as inhibition of viral DNA replication after 6 days by RT-PCR method; format: functional, organism-based; details: HepG2 2.2.15, 144 h
# Method in brief: (§1)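 HepG2 2.2.15 cells (stable HBV genome; DMEM, 10% FBS, G418 0.38 mg/mL) seeded 2×10^5/well, recovered 24 h, then compound in assay medium (single 20 or 4 μM, or dose series for IC50), medium changed every 2 days; after 6 days HBV DNA extracted and quantified by real-time PCR. Mean ± SD, ≥3 independent experiments in duplicate.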
# [7] = Cytotoxicity against human HepG2(2.2.15) cells assessed as reduction in cell viability after 72 hrs by MTT assay; format: cell-based
# Method in brief: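 Confluent HepG2 2.2.15 cells exposed to graded compound concentrations for 72 h alongside untreated controls on each plate; viability by MTT uptake, absorbance 490 nm relative to untreated cells; CC50 = concentration killing 50% of cells. Three replicates.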
# [8] = tested on: Hepatitis B virus; experiment: Antiviral activity against HBV infected in human HepG2(2.2.15) cells assessed as inhibition of viral DNA replication at 20 uM after 6 days by RT-PCR method relative to control; format: functional; details: HepG2 2.2.15, 144 h; method in brief: as §1
# [9] = Selectivity index, ratio of CC50 for human HepG2(2.2.15) cells to IC50 for antiviral activity against HBV infected in human HepG2(2.2.15) cells assessed as inhibition of viral DNA replication; format: toxicity, cell-based; details: read-out: Ratio CC50/IC50
# Method in brief: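 SI calculated as CC50 (72 h MTT, HepG2 2.2.15) divided by IC50 for inhibition of HBV DNA replication measured by real-time PCR.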
smiles,measurement,setting,value
Nc1ccn([C@@H]2CS[C@H](CO)O2)c(=O)n1 [LAMIVUDINE],IC50,[1],> 100 µM
same,inhibition at 100 µM,[2],94.3%
same,inhibition at 100 µM,[3],19.4%
same,inhibition at 1 µM,[4],0.81%
same,selectivity ratio,[5],< 1
same,IC50,[6],< 0.1 µM
same,CC50 at 72 h,[7],> 100 µM
same,inhibition at 20 µM,[8],92.7%
same,selectivity ratio,[9],> 1000

# Reference: ChEMBL document CHEMBL4145455, “Design, synthesis and evaluation of novel phenyl propionamide derivatives as non-nucleoside hepatitis B virus inhibitors” (Eur J Med Chem, 2018)
